Series [1] has as its target Sonic hedgehog protein (Mus musculus) (UniProt Q62226). The series is described as follows: Activation of Shh pathway in mouse Shh-Light II cells assessed as induction of gli1 expression at 1 uM after 48 hrs by […] luminescence assay. It is filed as functional, cell-based. Summed up: (§1)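 Shh-Light II cells were given compounds from DMSO stocks (final DMSO 0.1%; top concentration 1000 nm) for 48 h, then PBS-washed and lysed. Gli reporter luminescence was measured by dual-luciferase and normalized to constitutive Renilla. EC50 came from a Hill-slope fit of RLU/s versus concentration. 2–4 independent experiments, each in technical triplicate.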

Series [2] deals with HUVEC. The series is described as follows: Induction of HUVEC proliferation after 48 hrs by BrdU-incorporation assay. It is filed as functional, cell-based. To be noted: Homo sapiens. The gist of the method:
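HUVEC were seeded at 5000 cells/well. After 24 h the medium was swapped for a compound dilution series (≤0.5% DMSO) and incubated 48 h. BrdU incorporation was read by chemiluminescent ELISA.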

Series [3] has as its system HUVEC. Briefly: Induction of angiogenesis in HUVEC assessed as formation of cell sprouts after 48 hrs by 3D spheroid angiogenesis assay. To be noted: Homo sapiens.
The next series deals with Sonic hedgehog protein (Mus musculus, UniProt Q62226). The series is described as follows: Activation of Shh pathway in mouse Shh-Light II cells assessed as induction of gli1 expression after 48 hrs by […] luminescence assay. It is filed as functional, cell-based. The gist of the method:
as §1

Series [4] relates to HUVEC. The series is described as follows: Cytotoxicity against HUVEC up to 10 uM after 24 hrs by WST-1 assay. It is filed as cell-based. The settings on record: human. Summed up: (§2)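 HUVEC were seeded at 7500 cells/well and exposed to a compound concentration series (<0.5% DMSO) for 24 h. WST-1 was then added and incubated 24 h. Absorbance at 440 and 650 nm was read, and the absorbance difference was plotted against concentration.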

Series [5] deals with Sonic hedgehog protein (Homo sapiens) (UniProt Q15465). The series is described as follows: Activation of Shh pathway in human foreskin fibroblasts assessed as increase in VEGF expression after 48 hrs by ELISA. Summed up: (§3)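 Primary foreskin fibroblasts were plated in DMEM with 10% FBS for 24 h, washed free of nonadherent cells and reseeded at 14000 cells/well. After 72 h the medium was replaced with compound (0.1–1.0 µm range, <0.1% DMSO). Cells were held 48 h at 37 °C, 5% CO2. Three independent experiments.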
Sequence of Sonic hedgehog protein (Homo sapiens) (Q15465 24-197 limits assumed): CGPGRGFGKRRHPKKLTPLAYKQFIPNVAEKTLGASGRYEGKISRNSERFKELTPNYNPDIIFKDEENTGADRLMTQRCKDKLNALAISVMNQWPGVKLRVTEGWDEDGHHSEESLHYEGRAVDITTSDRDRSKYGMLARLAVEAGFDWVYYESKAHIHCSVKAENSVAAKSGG

Series [6] has the same target. Briefly: Activation of Shh pathway in human foreskin fibroblasts assessed as increase in VEGF expression at 0.1 to 1 uM after 48 hrs by ELISA relative to control. Summed up: as §3
The target is the same in series [7]. Briefly: Activation of Shh pathway in human foreskin fibroblasts assessed as induction of maximum VEGF expression at 1 uM after 48 hrs by ELISA relative to control. The gist of the method:
as §3

For series [8], the system named is HUVEC. Briefly: Cytotoxicity against HUVEC after 24 hrs by WST-1 assay. To be noted: Homo sapiens. It is filed as cell-based. Summed up: as §2
Series [9] is described as follows: Ratio of compound IC50 to SAG IC50 for HUVEC. In kind it is ADME, cell-based. To be noted: human, HUVEC cells; read-out: Ratio IC50.
For series [10], the target named is Sonic hedgehog protein (Homo sapiens) (UniProt Q15465). The series is described as follows: Activation of Shh pathway in human foreskin fibroblasts assessed as induction of maximum VEGF expression at 0.5 uM after 48 hrs by ELISA relative to control. The gist of the method:
as §3

Calls of active or inactive are those of the source. The calls are words filed in the database; no cut-off is given here.

Sequence of Sonic hedgehog protein (Q62226 25-198 limits assumed): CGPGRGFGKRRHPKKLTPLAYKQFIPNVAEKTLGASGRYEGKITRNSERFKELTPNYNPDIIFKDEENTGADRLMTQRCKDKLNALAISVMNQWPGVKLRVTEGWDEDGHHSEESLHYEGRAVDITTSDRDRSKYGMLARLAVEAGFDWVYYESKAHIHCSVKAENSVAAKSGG

Consider `Cc1c(C(=O)N(Cc2ccco2)C2CCNCC2)oc2ccccc12`, for which the outcome (in [1]; in the series with HUVEC [2]; with HUVEC [3]) was inactive.

Turning to `O=C(c1sc2ccccc2c1Cl)N(Cc1ccnc2ccccc12)C1CCNCC1`, the outcome (in [1]; in the series on HUVEC [2]; in the series on HUVEC [3]) was inactive.

In the case of `N#Cc1ccc(CN(C(=O)c2sc3ccccc3c2Cl)C2CCNCC2)cc1`, the result (in series [1]; in the series with HUVEC [2]; in the series on HUVEC [3]) was inactive.

Turning to `CC(=O)Nc1ccc(CN(C(=O)c2oc3ccccc3c2C)C2CCNCC2)cc1`, the result (in series [1]; in the series with HUVEC [2]; in the series on HUVEC [3]) was inactive.

On to `CCOc1cc(C(=O)N(Cc2cccc(-c3ccncc3)c2)[C@H]2CC[C@H](NC)CC2)cc(OCC)c1OCC`, for which the result (in series [1]; in the series on HUVEC [2]; in the series on HUVEC [3]) was inactive.

In the case of `CN[C@H]1CC[C@@H](N(Cc2cccc(-c3ccncc3)c2)C(=O)c2sc3ccccc3c2Cl)CC1`, the EC50 on Sonic hedgehog protein is 61.8 nM. Besides, the values for the Activity result (in the series on HUVEC [4]; in series [5]; in series [7]) were “Non-toxic”, “Dose-dependent effect” and 23.8 pg/mL, respectively. The fold change (FC) in series [6] is 7. Moreover, the outcome in the series on HUVEC [2] and in the series on HUVEC [3] was inactive.

In the case of `CN[C@H]1CC[C@H](N(Cc2cccc(-c3ccncc3)c2)C(=O)c2oc3ccccc3c2C)CC1`, the result (in series [1]; with HUVEC [2]; with HUVEC [3]) was inactive.

As to `CC(=O)Nc1ccc(CN(C(=O)c2sc3cccc(Cl)c3c2Cl)C2CCNCC2)cc1`, the result (in series [1]; in the series on HUVEC [2]; in the series on HUVEC [3]) was inactive.

As for `CN[C@H]1CC[C@H](NCc2cccc(-c3ccncc3)c2)CC1`, the outcome (in series [1]; in the series with HUVEC [2]; in the series on HUVEC [3]) was inactive.

Consider `CC(=O)Nc1ccc(CN(C(=O)c2sc3ccccc3c2Cl)C2CCNCC2)cc1`, for which the outcome (in [1]; in the series with HUVEC [2]; in the series with HUVEC [3]) was inactive.

For `O=C(c1sc2cccc(Cl)c2c1Cl)N(Cc1cccc(-c2ccncc2)c1)C1CCNCC1`, the outcome (in series [1]; with HUVEC [2]; with HUVEC [3]) was inactive.

As to `O=C(c1sc2ccccc2c1Cl)N(Cc1cccc(Br)c1)C1CCNCC1`, the result (in series [1]; in the series on HUVEC [2]; in the series on HUVEC [3]) was inactive.

Regarding `O=C(c1sc2cc(F)ccc2c1Cl)N(Cc1cccc(-c2ccncc2)c1)C1CCNCC1`, the outcome (in [1]; in the series with HUVEC [2]; in the series on HUVEC [3]) was inactive.

In the case of `CN[C@H]1CC[C@H](N(Cc2cccc(-c3ccncc3)c2)C(=O)c2ccc(-c3ccccc3)o2)CC1`, on Sonic hedgehog protein, the EC50 was 53.8 nM. In addition, in the series on HUVEC [4], the Activity entry is on record as “Non-toxic”. For the same compound, the result in the series on HUVEC [2] and with HUVEC [3] was inactive.

For the compound `CN[C@H]1CC[C@H](N(Cc2cccc(-c3ccncc3)c2)C(=O)c2sc3cccc(Cl)c3c2Cl)CC1`, the EC50 at Sonic hedgehog protein came out at 21.9 nM. The Activity result with HUVEC [4] is “Non-toxic”; in [5] it was “Dose-dependent effect”; in [7], 32.4 pg/mL. Also, half-maximal inhibition with HUVEC [8] (IC50) was put at 250000 nM. For the same compound, in [9], the selectivity ratio was 10. For the same compound, in series [6], the fold change (FC) was 7. Also, the result with HUVEC [2] and with HUVEC [3] was inactive.

With `CN[C@H]1CC[C@H](N(Cc2cccc(-c3ccncc3)c2)C(=O)c2cc3ccccc3s2)CC1`, the result (in series [1]; in the series with HUVEC [2]; in the series on HUVEC [3]) was inactive.

With `CN[C@H]1CC[C@H](N(Cc2cccc(-c3ccncc3)c2)C(=O)c2sc3cc(F)ccc3c2Cl)CC1`, the EC50 at Sonic hedgehog protein was found to be 176 nM. Also, the Activity entry in the series with HUVEC [4] was “Non-toxic”; in [5], “Dose-dependent effect”; in series [7], 32.2 pg/mL. For the same compound, in series [6], the fold change (FC) was found to be 7. Besides, the outcome with HUVEC [2] and in the series on HUVEC [3] was inactive.

Take `CN[C@H]1CC[C@@H](N(Cc2cccc(-c3ccncc3)c2)C(=O)c2sc3cccc(Cl)c3c2Cl)CC1`: on Sonic hedgehog protein, the EC50 worked out at 7.6 nM. Further, the Activity entry in the series on HUVEC [4] is listed as “Non-toxic”. The result in the series with HUVEC [2] and in the series on HUVEC [3] was inactive.

As to `N#Cc1ccc(CN(C(=O)c2sc3cc(F)ccc3c2Cl)C2CCNCC2)cc1`, the result (in series [1]; in the series with HUVEC [2]; in the series on HUVEC [3]) was inactive.

`CN[C@H]1CC[C@H](N(Cc2cccc(-c3ccncc3)c2)C(=O)c2sc3cc(Cl)ccc3c2Cl)CC1`: the outcome (in series [1]; with HUVEC [2]; in the series on HUVEC [3]) was inactive.

For `CN[C@H]1CC[C@H](N(Cc2ccnc3ccccc23)C(=O)c2sc3ccccc3c2Cl)CC1`, the result (in series [1]; in the series with HUVEC [2]; with HUVEC [3]) was inactive.

As for `CN[C@H]1CC[C@H](N(Cc2ccncc2)C(=O)c2sc3ccccc3c2Cl)CC1`, the result (in series [1]; with HUVEC [2]; with HUVEC [3]) was inactive.

On to `CN[C@H]1CC[C@H](N(Cc2cccc(-c3ccncc3)c2)C(=O)c2sc3ccccc3c2Cl)CC1`, for which the EC50 at Sonic hedgehog protein was 8.8 nM. For the same compound, the Activity result with HUVEC [4] was “Non-toxic”; in [5], “Dose-dependent effect”; in [10], 29.6 pg/mL. The same compound came in with a half-maximal inhibitory concentration (IC50) in the series with HUVEC [8] of 22000 nM. In series [6], the fold change (FC) amounted to 7. Further, the outcome in the series with HUVEC [2] and in the series with HUVEC [3] was inactive.

Consider `CN[C@H]1CC[C@H](N(Cc2cccc(-c3ccncc3)c2)C(=O)c2[nH]c3ccccc3c2Cl)CC1`, for which the EC50 at Sonic hedgehog protein worked out at 118 nM. Moreover, the Activity result with HUVEC [4] is reported as “Non-toxic”. Besides, the outcome in the series on HUVEC [2] and in the series with HUVEC [3] was inactive.

Take `Cc1c(C(=O)N(Cc2cccs2)C2CCNCC2)oc2ccccc12`: the outcome (in series [1]; in the series on HUVEC [2]; in the series with HUVEC [3]) was inactive.

Take `N#Cc1ccc(CN(C(=O)c2sc3cccc(Cl)c3c2Cl)C2CCNCC2)cc1`: the result (in series [1]; in the series on HUVEC [2]; in the series on HUVEC [3]) was inactive.

Regarding `O=C(c1sc2cccc(Cl)c2c1Cl)N(Cc1ccco1)C1CCNCC1`, the outcome (in series [1]; with HUVEC [2]; in the series on HUVEC [3]) was inactive.

Regarding `O=C(c1sc2ccccc2c1Cl)N(Cc1ccco1)C1CCNCC1`, the result (in series [1]; in the series on HUVEC [2]; with HUVEC [3]) was inactive.

For `CC(=O)Nc1ccc(CN(C(=O)c2sc3cc(F)ccc3c2Cl)C2CCNCC2)cc1`, the result (in series [1]; in the series with HUVEC [2]; in the series with HUVEC [3]) was inactive.

Consider `O=C(c1sc2ccccc2c1Cl)N(Cc1cccc(-c2ccncc2)c1)C1CCNCC1`, for which the result (in series [1]; with HUVEC [2]; in the series on HUVEC [3]) was inactive.

For `O=C(c1sc2cc(F)ccc2c1Cl)N(Cc1ccco1)C1CCNCC1`, the outcome (in series [1]; in the series on HUVEC [2]; in the series on HUVEC [3]) was inactive.

Regarding `O=C(c1sc2ccccc2c1Cl)N(Cc1cccs1)C1CCNCC1`, the outcome (in [1]; in the series with HUVEC [2]; with HUVEC [3]) was inactive.

(Values after ChEMBL document CHEMBL2157999, “Potent small molecule Hedgehog agonists induce VEGF expression in vitro” (Bioorg Med Chem, 2012).)
